# Article PMC3034734 (Chemistry & biology, 2009)
# Numbering of substitutions follows the chain as printed. Like-named read-outs stand apart in the source and are kept apart here.
# How the values were obtained:
# [1] = biological target: T1, purified recombinant rat MGL (Rattus norvegicus, UniProt Q8R431); assay: Inhibition of purified recombinant MGL; assay type: biochemical
# T1 sequence (Q8R431 1-303): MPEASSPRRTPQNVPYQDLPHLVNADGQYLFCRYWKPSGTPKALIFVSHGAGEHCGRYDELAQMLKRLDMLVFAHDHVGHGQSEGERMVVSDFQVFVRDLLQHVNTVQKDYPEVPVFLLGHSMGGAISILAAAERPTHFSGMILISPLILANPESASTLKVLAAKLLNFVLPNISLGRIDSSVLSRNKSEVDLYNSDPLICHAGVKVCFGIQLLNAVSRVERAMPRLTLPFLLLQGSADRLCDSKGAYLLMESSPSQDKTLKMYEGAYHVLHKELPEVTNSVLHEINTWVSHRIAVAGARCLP
# [2] = test system: primary cultures of rat cortical neurons; assay: 2-AG and PEA levels in primary cultures of rat cortical neurons; assay type: cell-based
# [3] = biological target: T2, non-purified HeLa MGL (wild-type) (Rattus norvegicus, UniProt Q8R431); assay: Inhibition of non-purified MGL; assay type: biochemical
# T2 sequence (Q8R431 1-303): T1 sequence (Q8R431 1-303)
# [4] = biological target: T3, MGL C208G mutant (Rattus norvegicus, UniProt Q8R431, C208G); assay: Inhibition of MGL C208G mutant in HeLa cell extracts; assay type: biochemical
# T3 sequence (Q8R431 1-303 C208G): T1 sequence (Q8R431 1-303) with C208G
# [5] = biological target: T4, MGL C201G mutant (Rattus norvegicus, UniProt Q8R431, C201G); assay: Inhibition of MGL C201G mutant in HeLa cell extracts; assay type: biochemical
# T4 sequence (Q8R431 1-303 C201G): T1 sequence (Q8R431 1-303) with C201G
# [6] = biological target: T5, MGL Cys32 mutant (Rattus norvegicus, UniProt Q8R431, C32G); assay: Inhibition of MGL Cys32 mutant; assay type: biochemical; details: data not shown
# T5 sequence (Q8R431 1-303 C32G): T1 sequence (Q8R431 1-303) with C32G
# [7] = biological target: purified MGL (Rattus norvegicus, UniProt Q8R431); assay type: biochemical
# [8] = biological target: T6, non-purified HeLa MGL (Rattus norvegicus, UniProt Q8R431); assay: Michaelis-Menten kinetic analysis of the MGL reaction; assay type: biochemical; details: for Vmax of MGL in presence of inhibitor: vehicle 200±20; for Mechanism of MGL inhibition: from rapid dilution and kinetic experiments
# T6 sequence (Q8R431 1-303): T1 sequence (Q8R431 1-303)
# [9] = biological target: T7, rat ABHD6 (Rattus norvegicus, UniProt Q5XI64); assay: ABHD6 activity assay; assay type: biochemical
# T7 sequence (Q5XI64 1-337): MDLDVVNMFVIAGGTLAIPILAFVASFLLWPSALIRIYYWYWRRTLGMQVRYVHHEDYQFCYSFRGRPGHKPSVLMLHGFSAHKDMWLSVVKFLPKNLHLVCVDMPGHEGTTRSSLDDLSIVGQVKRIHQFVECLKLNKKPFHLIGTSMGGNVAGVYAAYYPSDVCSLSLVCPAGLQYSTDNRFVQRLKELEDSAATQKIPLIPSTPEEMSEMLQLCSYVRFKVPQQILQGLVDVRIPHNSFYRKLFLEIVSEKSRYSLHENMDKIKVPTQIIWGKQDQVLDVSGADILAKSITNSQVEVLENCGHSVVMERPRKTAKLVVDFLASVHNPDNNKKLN
# [10] = biological target: T8, rat ABHD12 (Rattus norvegicus, UniProt Q6AYT7); assay: ABHD12 activity assay; assay type: biochemical; details: in vitro
# T8 sequence (Q6AYT7 1-398): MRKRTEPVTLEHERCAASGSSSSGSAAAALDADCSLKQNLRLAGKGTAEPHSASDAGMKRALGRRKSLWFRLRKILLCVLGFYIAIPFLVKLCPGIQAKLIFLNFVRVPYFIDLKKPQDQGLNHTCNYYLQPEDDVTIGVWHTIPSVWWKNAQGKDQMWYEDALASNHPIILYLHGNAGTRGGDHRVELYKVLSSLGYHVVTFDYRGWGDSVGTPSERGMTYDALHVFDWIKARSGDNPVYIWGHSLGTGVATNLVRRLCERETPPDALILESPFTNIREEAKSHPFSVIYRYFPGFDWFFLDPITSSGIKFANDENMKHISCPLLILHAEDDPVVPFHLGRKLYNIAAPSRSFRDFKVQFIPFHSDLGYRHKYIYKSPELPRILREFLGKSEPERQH
# How it was run: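 Rat full-length ABHD12 (V5-tagged) transiently expressed in HeLa cells, harvested at 48 h, and homogenised in 50 mM Tris-Cl pH 8.0 with 0.32 M sucrose. Modified MGL assay run at pH 7.5 with 3 μg protein per reaction for 30 min at 37°C. Samples extracted; product (m/z 281) quantified by negative-ion ESI LC/MS in SIM mode against heptadecanoic acid standard.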
# [11] = test system: rat brain diacylglycerol lipase; assay: DGL activity in rat brain homogenates; assay type: biochemical; details: in vitro, Table S1
# [12] = biological target: T9, rat brain FAAH (Rattus norvegicus, UniProt P97612); assay: FAAH activity in rat brain homogenates; assay type: biochemical; details: in vitro, Table S1
# T9 sequence (P97612 1-579): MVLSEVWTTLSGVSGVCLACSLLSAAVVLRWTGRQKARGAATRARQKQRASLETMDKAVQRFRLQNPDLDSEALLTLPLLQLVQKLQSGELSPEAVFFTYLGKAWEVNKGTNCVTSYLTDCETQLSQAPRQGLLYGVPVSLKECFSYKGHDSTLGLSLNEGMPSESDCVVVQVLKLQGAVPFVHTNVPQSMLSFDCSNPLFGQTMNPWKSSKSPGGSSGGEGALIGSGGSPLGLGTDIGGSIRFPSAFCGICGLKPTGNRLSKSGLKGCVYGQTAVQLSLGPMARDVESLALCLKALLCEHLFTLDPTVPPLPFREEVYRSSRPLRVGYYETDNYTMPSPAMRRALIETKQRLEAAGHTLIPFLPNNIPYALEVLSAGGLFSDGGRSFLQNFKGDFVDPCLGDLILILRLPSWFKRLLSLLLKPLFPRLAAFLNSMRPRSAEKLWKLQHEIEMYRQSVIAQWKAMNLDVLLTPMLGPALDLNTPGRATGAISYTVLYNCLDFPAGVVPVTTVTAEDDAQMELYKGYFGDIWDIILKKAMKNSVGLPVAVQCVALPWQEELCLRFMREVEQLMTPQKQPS
# [13] = biological target: T10, rat recombinant N-acylethanolamide acid amidase (Rattus norvegicus, UniProt Q5KTC7); assay: NAAA activity assay; assay type: biochemical; details: in vitro, Table S1
# T10 sequence (Q5KTC7 131-362 limits assumed): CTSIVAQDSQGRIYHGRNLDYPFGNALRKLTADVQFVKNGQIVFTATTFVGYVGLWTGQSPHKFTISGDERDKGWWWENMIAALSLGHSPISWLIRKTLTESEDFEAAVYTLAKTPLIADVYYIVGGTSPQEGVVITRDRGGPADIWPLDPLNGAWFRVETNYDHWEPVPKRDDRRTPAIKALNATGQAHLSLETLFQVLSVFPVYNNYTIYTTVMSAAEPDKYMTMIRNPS
# T10 sequence (Q5KTC7 34-130 limits assumed): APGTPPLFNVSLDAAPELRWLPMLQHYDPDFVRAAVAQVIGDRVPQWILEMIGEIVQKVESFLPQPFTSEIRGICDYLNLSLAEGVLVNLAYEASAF
# How it was run: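 Rat NAAA (Flag-tagged) from stably transfected HEK293 cells (G418 0.3 mg/ml), prepared by sonication, differential centrifugation, freeze-thaw and 105,000 × g supernatant. 50 μM heptadecenoylethanolamide incubated with 10 μg protein in 50 mM sodium phosphate pH 5.0, 0.1% Triton X-100, 3 mM DTT, 30 min at 37°C. Stopped with cold methanol containing heptadecanoic acid; product (m/z 267) measured by LC/MS SIM.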
# [14] = IC50, inhibition of non-purified MGL, cell lysates of MGL-transfected HeLa cells
# [15] = IC50, wild-type MGL in HeLa cell extracts, wt control of the mutational analysis
compound,measurement,setting,value
CC1=C(O)C(=O)C=C2C1=CC=C1[C@@]2(C)CC[C@@]2(C)[C@@H]3C[C@](C)(C(=O)O)CC[C@]3(C)CC[C@]12C [Celastrol],IC50,[1],1.6 ± 0.4 µM
Cc1c(O)c(O)cc2c1CC=C1[C@@]2(C)CC[C@@]2(C)[C@@H]3C[C@](C)(C(=O)O)CC[C@]3(C)CC[C@]12C [Dihydrocelastrol],IC50,[1],15 ± 4 µM
CC(=O)Oc1cc2c(c(C)c1OC(C)=O)CC=C1[C@@]2(C)CC[C@@]2(C)C3C[C@](C)(C(=O)O)CC[C@]3(C)CC[C@]12C (some centres unmarked) [Dihydrocelastryl Diacetate],IC50,"[1]; read-out: IC50, inhibition of purified recombinant MGL",15 ± 3 µM
"CCCCC/C=C\C/C=C\C/C=C\C/C=C\CCCCN1C(=O)C=CC1=O [N-arachidonylmaleimide, reference compound]",Effect on 2-AG levels,[2],increased
same,Effect on PEA levels,[2],increased
COC(=O)[C@]1(C)CC[C@]2(C)CC[C@]3(C)C4=CC=C5C(=CC(=O)C(O)=C5C)[C@]4(C)CC[C@@]3(C)[C@@H]2C1 [Pristimerin],IC50,[3]; [14],0.398 ± 0.068 µM
same,IC50,[3]; [15],0.35 ± 0.037 µM
same,IC50,[4],1.18 ± 0.174 µM
same,Effect of Cys201 mutation on inhibitory potency,"[5]; C201G vs wt, HeLa cell extracts",without affecting the potency
same,Effect of Cys32 mutation on activity of inhibitor,[6],did not influence the activity
same,Time-course of MGL inhibition,[7],almost immediate blockade of MGL activity
same,Vmax of MGL in presence of inhibitor,[8]; 100 nM inhibitor,174 ± 7 pmol/min/µg
same,Vmax of MGL in presence of inhibitor,[8]; 300 nM inhibitor,104 ± 7 pmol/min/µg
same,Vmax of MGL in presence of inhibitor,[8]; 500 nM inhibitor,51 ± 18 pmol/min/µg
same,Mechanism of MGL inhibition,[8],"rapid, reversible and non-competitive"
same,Effect on PEA levels,"[2]; 1 μM, 30 min",not accompanied by any significant changes
same,Cellular 2-AG concentrations,"[2]; 1 μM, 30 min, over vehicle-treated neurons",1.6±0.1 fold change
same,IC50,[9],0.098 ± 0.008 µM
same,Effect on ABHD12 activity,[10],did not affect the activity
same,Effect on diacylglycerol lipase activity,[11],no significant effect
same,Effect on FAAH activity,[12],no significant effect
same,Effect on N-acylethanolamide acid amidase activity,[13],no significant effect
COC(=O)[C@]1(C)CC[C@]2(C)CC[C@]3(C)C4=CCc5c(cc(O)c(O)c5C)[C@]4(C)CC[C@@]3(C)[C@@H]2C1 [Pristimerol],IC50,[1],4 ± 0.5 µM
CC(C)=CCC[C@@H](C)[C@@H]1CC[C@]2(C)C3=C(CC[C@@]12C)[C@@]1(C)CC[C@H](O)C(C)(C)[C@@H]1CC3 [euphol],IC50,[3]; [14],0.882 ± 0.078 µM
same,IC50,[3]; [15],0.513 ± 0.009 µM
same,Effect of Cys208 replacement on concentration-response curve,"[4]; C208G vs wt, HeLa cell extracts",no effect
same,IC50,[5],2.6 ± 0.2 µM
same,Effect of Cys32 mutation on activity of inhibitor,[6],did not influence the activity
same,Mechanism of MGL inhibition,[8],reversible and non-competitive
same,Effect on PEA levels,"[2]; 10 μM, 30 min, data not shown","small, non-significant change"
same,Cellular 2-AG levels,"[2]; 10 μM, 30 min, over vehicle-treated neurons",1.2±0.2 fold change
same,IC50,[9],9 ± 1 µM
